{"data": "Results from different studies", "target": "Myosin-IIIa (MYO3A, Homo sapiens, UniProt Q8NEV4)", "note": "Compare with care: the assays were run in different laboratories."}
{"SMILES": "Cc1nccc(COC(=O)N2C[C@@H]3[C@@H](CNC(=O)c4ccc5[nH]nnc5c4)[C@@H]3C2)n1", "test": "binding, competition with immobilised ligand", "conditions": "1 µM", "remaining binding": "99%"}
{"SMILES": "CC1CCCN1c1nccc(-c2cnn3ncccc23)n1 (stereo not drawn)", "test": "binding", "conditions": "1 µM", "remaining binding": "100%"}
{"SMILES": "O=C(O)c1cc(-c2ccc(C3CCNCC3)cc2)c2ccc(-c3ccc(C(F)(F)F)cc3)cc2c1", "test": "binding, competition with immobilised ligand", "conditions": "1 µM", "remaining binding": "100%"}
{"SMILES": "COc1ncc2cc3ccccc3nc2c1C#N", "test": "binding, competition with immobilised ligand", "conditions": "5 µM", "remaining binding": "100%"}
{"SMILES": "CN(CCCC(F)(F)F)c1nccc(-c2cnn3ncccc23)n1", "test": "binding", "conditions": "1 µM", "remaining binding": "78%"}
{"SMILES": "O=C(NCC1CCOCC1)c1n[nH]cc1NC(=O)c1c(F)cccc1F", "test": "binding, competition with immobilised ligand", "conditions": "1 µM", "remaining binding": "88%"}
{"SMILES": "F[C@@H]1CCN(c2nccc(-c3cnn4ncccc34)n2)C1", "test": "binding", "conditions": "1 µM", "remaining binding": "93%"}
{"SMILES": "COc1cnc(Nc2cccc(S(N)(=O)=O)c2)nc1N1CCN(c2ccccc2)C(=O)C1", "test": "binding, competition with immobilised ligand", "conditions": "1 µM", "remaining binding": "100%"}
{"SMILES": "CS(=O)(=O)c1cc(C2(NC(=O)c3cncc4c3cnn4-c3ccc(F)cc3)CC2)ccn1", "test": "cell-free assay, competition with immobilised ligand", "conditions": "1 µM", "remaining binding": "85%"}
{"SMILES": "c1cncc(-c2cccc(Nc3nccc(NC4CCCCC4)n3)c2)c1", "test": "binding, competition with immobilised ligand", "conditions": "10 µM", "remaining binding": "99%"}
{"SMILES": "C[C@@H]1CCN(c2nccc(-c3cnn4ncccc34)n2)C1", "test": "binding", "conditions": "1 µM", "remaining binding": "100%"}
{"SMILES": "COc1cnc(Nc2cccc(S(N)(=O)=O)c2)nc1N1CCN(c2ccccc2)CC1", "test": "binding, competition with immobilised ligand", "conditions": "1 µM", "remaining binding": "100%"}
{"SMILES": "O=C(c1ccc(Nc2ncc(Cl)c(-c3ccc(Cl)s3)n2)cc1)N1CCC(N2CCCC2)CC1", "test": "binding, competition with immobilised ligand", "conditions": "1 µM", "remaining binding": "81%"}
{"SMILES": "CN(c1nccc(-c2cnn3ncccc23)n1)C1CC1", "test": "binding", "conditions": "1 µM", "remaining binding": "77%"}
{"SMILES": "FC(F)(F)c1ccc2c(c1)nc(-c1cccnc1)n2C1CC1", "test": "cell-free assay, competition with immobilised ligand", "conditions": "1 µM", "remaining binding": "100%"}
{"SMILES": "O=C(NCCCN1CCOCC1)c1ccc(Nc2nccc(-c3cc4ccccc4s3)n2)cc1", "test": "binding, competition with immobilised ligand", "conditions": "1 µM", "remaining binding": "87%"}
{"SMILES": "C=CC(=O)N1CCC(C(=O)NCC(=O)N2CCN(c3nc(-c4cnc(N)nc4C(F)F)nc(N4CCOCC4)n3)CC2)CC1", "test": "binding, competition with immobilised ligand", "conditions": "1 µM", "remaining binding": "100%"}
{"SMILES": "C[C@@H]1CN(c2cc(-c3nn(C)c4ccc(OC5(C)CC5)cc34)ncn2)C[C@H](C)O1", "test": "cell-free assay, competition with immobilised ligand", "conditions": "1 µM", "remaining binding": "100%"}
{"SMILES": "CN(C)c1nccc(-c2cnn3ncccc23)n1", "test": "binding", "conditions": "1 µM", "remaining binding": "100%"}
{"SMILES": "O=C(c1ccc(Nc2ncc(Cl)c(-c3cc4ccccc4s3)n2)cc1)N1CCC(N2CCCC2)CC1", "test": "binding, competition with immobilised ligand", "conditions": "1 µM", "remaining binding": "91%"}
{"SMILES": "CCC(=N\\O)/C(C)=C/c1ccc(F)cc1", "test": "cell-free assay, competition with immobilised ligand", "conditions": "1 µM", "remaining binding": "100%"}
